Assay results as given in ChEMBL document CHEMBL3808334, “Synthesis and in vitro evaluation of novel triazine analogues as anticancer agents and their interaction studies with bovine serum albumin” (Eur J Med Chem, 2016).

How the values were obtained:
Format in all cases: functional
K562 [1] = assay: Growth inhibition of human K562 cells incubated for 48 hrs by sulforhodamine B assay; conditions: K562, 48 h
Outline: (§1)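 Cells were plated at 5,000–40,000 per well according to doubling time and preincubated 24 h at 37 °C in 5% CO2; time-zero plates were then TCA-fixed. Five concentrations (10-fold or ½-log dilutions, DMSO stock) were incubated 48 h. Cells were TCA-fixed, stained with 0.4% SRB and read at 515 nm. GI50 was taken where [(Ti−Tz)/(C−Tz)]×100 = 50.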

[2] = Growth inhibition of human MOLT4 cells assessed as cell growth at 10^-4 M incubated for 48 hrs by sulforhodamine B assay; conditions: MOLT-4, 48 h, read-out: Activity
[3] = Growth inhibition of human OVCAR4 cells assessed as cell growth at 10^-6 M incubated for 48 hrs by sulforhodamine B assay; conditions: OVCAR-4, 48 h, read-out: Activity
[4] = Growth inhibition of human HCT116 cells assessed as cell growth at 10^-4 M incubated for 48 hrs by sulforhodamine B assay; conditions: HCT-116, 48 h, read-out: Activity
Outline: (§2)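 Cells seeded at 5,000–40,000/well according to doubling time and preincubated 24 h at 37 °C, 5% CO2. Time-zero plates were TCA-fixed. DMSO concentrate was diluted in medium with 50 µg/ml gentamicin to give five concentrations (10-fold or ½ log steps), then exposed 48 h. Cells were TCA-fixed, stained with 0.4% SRB and read at 515 nm. Percent growth was taken against time-zero and control; GI50, TGI and LC50 derived.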

A498 [5] = assay: Growth inhibition of human A498 cells assessed as cell growth at 10^-7 M incubated for 48 hrs by sulforhodamine B assay; conditions: A498, 48 h, read-out: Activity
Outline: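 Five-dose assay: five concentrations from 10-fold or ½-log serial dilutions. Cells are plated at 5,000–40,000 per well according to doubling time, grown 24 h, then exposed 48 h at 37 °C, 5% CO₂. Fixed with cold 50% TCA (final addition) for 60 min at 4 °C and stained with 0.4% SRB in 1% acetic acid. Bound dye is solubilized in 10 mM Tris base and read at 515 nm. GI₅₀ is where [(Ti−Tz)/(C−Tz)]×100 = 50, with a time-zero plate as Tz.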

[6] = Growth inhibition of human SNB19 cells incubated for 48 hrs by sulforhodamine B assay; conditions: SNB-19, 48 h; outline: as §1
NCI-H23 = assay: Growth inhibition of human NCI-H23 cells assessed as cell growth at 10 uM incubated for 48 hrs by sulforhodamine B assay; conditions: NCI-H23, 48 h, read-out: Activity
SK-MEL-28 = assay: Growth inhibition of human SK-MEL-28 cells assessed as cell growth at 10^-4 M incubated for 48 hrs by sulforhodamine B assay; conditions: SK-MEL-28, 48 h, read-out: Activity
NCI/ADR-RES = assay: Growth inhibition of human NCI/ADR-RES cells assessed as cell growth at 10^-8 M incubated for 48 hrs by sulforhodamine B assay; conditions: read-out: Activity
SR = assay: Growth inhibition of human SR cells assessed as cell growth at 10^-6 M incubated for 48 hrs by sulforhodamine B assay; conditions: read-out: Activity
MDA-MB-468 = assay: Growth inhibition of human MDA-MB-468 cells assessed as cell growth at 10^-6 M incubated for 48 hrs by sulforhodamine B assay; conditions: MDA-MB-468, 48 h, read-out: Activity
K562 [7] = assay: Growth inhibition of human K562 cells assessed as cell growth at 10 uM incubated for 48 hrs by sulforhodamine B assay; conditions: K562, 48 h, read-out: Activity
[8] = Growth inhibition of human SW620 cells incubated for 48 hrs by sulforhodamine B assay; conditions: SW-620, 48 h; outline: as §1
[9] = Growth inhibition of human leukemia cells incubated for 48 hrs by sulforhodamine B assay; conditions: Leukemia cell; for CC50: read-out: LC50 (the source's name)
[10] = Growth inhibition of human COLO205 cells assessed as cell growth at 10^-5 M incubated for 48 hrs by sulforhodamine B assay; conditions: COLO 205, 48 h, read-out: Activity; outline: as §2
[11] = Growth inhibition of human HCT116 cells assessed as cell growth at 10^-8 M incubated for 48 hrs by sulforhodamine B assay; conditions: HCT-116, 48 h, read-out: Activity; outline: as §2
MCF7 [12] = assay: Growth inhibition of human MCF7 cells incubated for 48 hrs by sulforhodamine B assay; conditions: MCF7, 48 h; outline: as §1
[13] = Growth inhibition of human OVCAR8 cells assessed as cell growth at 10^-8 M incubated for 48 hrs by sulforhodamine B assay; conditions: OVCAR-8, 48 h, read-out: Activity
A498 [14] = assay: Growth inhibition of human A498 cells assessed as cell growth at 10 uM incubated for 48 hrs by sulforhodamine B assay; conditions: A498, 48 h, read-out: Activity
Outline: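 One-dose screen at 10 µM final. Cells are plated at 5,000–40,000 per well according to doubling time and preincubated 24 h at 37 °C, 5% CO₂. Compound (DMSO stock diluted in medium with 50 µg/ml gentamicin) is then added for 48 h. Growth percent is read by sulforhodamine B staining, absorbance at 515 nm.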

[15] = Growth inhibition of human HCT116 cells assessed as cell growth at 10 uM incubated for 48 hrs by sulforhodamine B assay; conditions: HCT-116, 48 h, read-out: Activity
Outline: (§3)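 Primary screen at one dose (10 µM) across 60 human cancer cell lines. Readout was growth percent relative to untreated control and time-zero.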

[16] = Growth inhibition of human HCC2998 cells assessed as cell growth at 10 uM incubated for 48 hrs by sulforhodamine B assay; conditions: HCC 2998, 48 h, read-out: Activity; outline: as §3
SK-MEL-2 = assay: Growth inhibition of human SK-MEL-2 cells assessed as cell growth at 10^-4 M incubated for 48 hrs by sulforhodamine B assay; conditions: SK-MEL-2, 48 h, read-out: Activity
MDA-MB-435 = assay: Growth inhibition of human MDA-MB-435 cells assessed as cell growth at 10^-8 M incubated for 48 hrs by sulforhodamine B assay; conditions: MDA-MB-435, 48 h, read-out: Activity
MCF7 [17] = assay: Growth inhibition of human MCF7 cells assessed as cell growth at 10^-4 M incubated for 48 hrs by sulforhodamine B assay; conditions: MCF7, 48 h, read-out: Activity
[18] = read-out: LC50 (the source's name)
[19] = read-out: pLC50 (the source's name) (converted)

Fc1ccc(-c2nc(Nc3ccc(-c4nc5ccccc5[nH]4)cc3)nc(N3CCOCC3)n2)cc1
GI50 (K562 [1]; read-out: GI50): 2.45 µM | CC50 (K562 [1]; [18]): > 100 µM | GI50 (K562 [1]; read-out: pGI50 (converted)): 2.45 µM | CC50 (K562 [1]; [19]): > 100 µM | growth at 100 µM [2]: -33% | growth at 1 µM [3]: 96% | growth at 100 µM [4]: -78% | growth at 0.1 µM (A498 [5]): 83% | GI50 ([6]; read-out: GI50): 3.49 µM | CC50 [6, 18]: > 100 µM | TGI ([6]; read-out: TGI): > 100 µM | GI50 ([6]; read-out: pGI50 (converted)): 3.47 µM | CC50 [6, 19]: > 100 µM | TGI ([6]; read-out: pTGI (converted)): > 100 µM | growth at 10 µM (NCI-H23): 11.3% | growth at 100 µM (SK-MEL-28): -36% | growth at 0.01 µM (NCI/ADR-RES): 98% | growth at 1 µM (SR): 37% | growth at 1 µM (MDA-MB-468): 106% | growth at 10 µM (K562 [7]): -22% | GI50 ([8]; read-out: GI50): 2.19 µM | CC50 [8, 18]: > 100 µM | TGI ([8]; read-out: TGI): 4.8 µM | GI50 ([8]; read-out: pGI50 (converted)): 2.19 µM | CC50 [8, 19]: > 100 µM | TGI ([8]; read-out: pTGI (converted)): 4.79 µM | GI50 [9]: 2.02 µM | TGI [9]: 6.11 µM | CC50 [9]: > 100 µM | growth at 10 µM [10]: -55% | growth at 0.01 µM [11]: 90% | GI50 (MCF7 [12]; read-out: GI50): 2.59 µM | CC50 (MCF7 [12]; [18]): > 100 µM | TGI (MCF7 [12]; read-out: TGI): > 100 µM | GI50 (MCF7 [12]; read-out: pGI50 (converted)): 2.57 µM | CC50 (MCF7 [12]; [19]): > 100 µM | TGI (MCF7 [12]; read-out: pTGI (converted)): > 100 µM | growth at 0.01 µM [13]: 101% | growth at 10 µM (A498 [14]): -32.1% | growth at 10 µM [15]: 4.8% | growth at 10 µM [16]: -19.9% | growth at 100 µM (SK-MEL-2): -50% | growth at 0.01 µM (MDA-MB-435): 99% | growth at 100 µM (MCF7 [17]): 1%

c1ccc2[nH]c(-c3ccc(Nc4nc(N5CCCCC5)nc(N5CCOCC5)n4)cc3)nc2c1
GI50 (K562 [1]; read-out: GI50): 2.84 µM | CC50 (K562 [1]; [18]): > 100 µM | GI50 (K562 [1]; read-out: pGI50 (converted)): 2.82 µM | CC50 (K562 [1]; [19]): > 100 µM | growth at 100 µM [2]: -34% | growth at 1 µM [3]: 93% | growth at 100 µM [4]: -75% | growth at 0.1 µM (A498 [5]): 81% | GI50 ([6]; read-out: GI50): 3.73 µM | CC50 [6, 18]: > 100 µM | TGI ([6]; read-out: TGI): 81.9 µM | GI50 ([6]; read-out: pGI50 (converted)): 3.72 µM | CC50 [6, 19]: > 100 µM | TGI ([6]; read-out: pTGI (converted)): 81.3 µM | growth at 10 µM (NCI-H23): 19.7% | growth at 100 µM (SK-MEL-28): -54% | growth at 0.01 µM (NCI/ADR-RES): 99% | growth at 1 µM (SR): 44% | growth at 1 µM (MDA-MB-468): 106% | growth at 10 µM (K562 [7]): -6.74% | GI50 ([8]; read-out: GI50): 2.34 µM | CC50 [8, 18]: 74.7 µM | TGI ([8]; read-out: TGI): 5.87 µM | GI50 ([8]; read-out: pGI50 (converted)): 2.34 µM | CC50 [8, 19]: 74.1 µM | TGI ([8]; read-out: pTGI (converted)): 5.89 µM | GI50 [9]: 2.37 µM | TGI [9]: 6.5 µM | CC50 [9]: > 100 µM | growth at 10 µM [10]: -63% | growth at 0.01 µM [11]: 100% | GI50 (MCF7 [12]; read-out: GI50): 2.4 µM | CC50 (MCF7 [12]; [18]): > 100 µM | TGI (MCF7 [12]; read-out: TGI): 7.9 µM | GI50 (MCF7 [12]; read-out: pGI50 (converted)): 2.4 µM | CC50 (MCF7 [12]; [19]): > 100 µM | TGI (MCF7 [12]; read-out: pTGI (converted)): 7.94 µM | growth at 0.01 µM [13]: 96% | growth at 10 µM (A498 [14]): -28.6% | growth at 10 µM [15]: 9.65% | growth at 10 µM [16]: -1.07% | growth at 100 µM (SK-MEL-2): -68% | growth at 0.01 µM (MDA-MB-435): 96% | growth at 100 µM (MCF7 [17]): -5%
